This passage reports yeast fitness results from the RNAGym collection of RNA variant scans (doi:10.1126/science.aae0568).

B1: tRNA (parent)
chain: GUUCCGUUGGCGUAAUGGUAACGCGUCUCCCUCCUAAGGAGAAGACUGCGGGUUCGAGUCCCGUACGGAACG

Variants at the floor of the assay were thinned out.

In the data set the parent is B1. Briefly: yeast fitness relative to wild type (ratio to wild type); higher = fitter; tRNA-Arg(CCU), competitive growth, 37 C, YPD. Put shortly: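 Amplicons of the tRNA-Arg(CCU) gene were sequenced, 100-nucleotide paired-end, from the start population and from each end population of a pooled yeast competition. The competition, in six parallel replicates, lasted 24 hours in YPD at 37°C. Fitness relative to wild type was calculated from changes in genotype frequencies. Genotypes had to have ≥ 100 starting reads, and estimates < 0.5 were set to 0.5.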
Turning to C11G U13C G58C A69U, the yeast fitness is at most 0.5.

On to A20G C31U A57C U64A G68A, for which the yeast fitness was at most 0.5.

Consider C27U C29G, for which the yeast fitness turned out to be 0.58.

Consider A20C A37G C49G U53A C60U A69C, for which the yeast fitness turned out to be 0.57.

Turning to C46U G56A G67A, the yeast fitness stood at 0.686.

Turning to C5A U7C C29U C66U, the yeast fitness is at most 0.5.

As to C31G A37C G52C C61G C66U, the yeast fitness is at most 0.5.

As to C4A C27U U28G C33G A36G G56C, the yeast fitness is at most 0.5.

As to C5A A40U G67C, the yeast fitness stood at 0.627.

With C31U G68A A69G, the yeast fitness was 0.702.

For C4G C22U C27U, the yeast fitness was determined as 0.657.

G23A U26A G50C U53C: the yeast fitness was at most 0.5.

As for G6C C61U A70G, the yeast fitness was determined as 0.554.

For the variant C4A A21U, the yeast fitness was determined as 0.676.

For the variant A37U G67A, the yeast fitness is 0.724.

In the case of C27G U47C A70U, the yeast fitness is 0.545.

For C49G G56A G63A, the yeast fitness was 0.584.

With U8C G18C, the yeast fitness was determined as 0.684.

With C22G C29A G63A, the yeast fitness worked out at 0.553.

On to C30G C31A G63C, for which the yeast fitness came to 0.546.

For U3C A21U C34A G52A C61G G63A, the yeast fitness is at most 0.5.

Consider G6C G52C, for which the yeast fitness stood at 0.653.

For C22A C30U C31G C61U A69C, the yeast fitness is at most 0.5.

Consider U13A C24U C49G, for which the yeast fitness was at most 0.5.

As to C27G A40C C55G, the yeast fitness was at most 0.5.

Regarding C31G C49G C62U G67C G68A, the yeast fitness is 0.539.

Consider C27G A69U, for which the yeast fitness worked out at 0.738.

C4U A45C: the yeast fitness amounted to 0.939.

For C11U A20U G39A U64C A65C, the yeast fitness was at most 0.5.

As to U2A C5U A69C, the yeast fitness is 0.687.

Turning to C30A G50C C66U, the yeast fitness was at most 0.5.

For U13C C30A C31A, the yeast fitness was found to be 0.532.

On to A15C A43U G67A, for which the yeast fitness amounted to 0.535.

Regarding G10A U26A C62U, the yeast fitness is 0.529.

Consider A37C U47A, for which the yeast fitness amounted to 0.674.

Take G17U A37U: the yeast fitness was at most 0.5.

As for C4A A37C, the yeast fitness was 0.707.

In the case of C5A A20U, the yeast fitness was 0.781.

For the variant C22A C24G A36G G39C G56A, the yeast fitness is at most 0.5.

As for C4G G18C C24G C29G, the yeast fitness was at most 0.5.

U16A A20C U53C: the yeast fitness was found to be 0.599.

For the variant C4G A40G C55U, the yeast fitness was at most 0.5.

Consider U2C U19C A37G C49A C66G, for which the yeast fitness is at most 0.5.

Turning to C11U C66G A69U, the yeast fitness was found to be 0.555.

As for U8C A21U, the yeast fitness is 0.802.

In the case of A15C G38A C49A, the yeast fitness is at most 0.5.

Consider C5U C24U G41C A70C, for which the yeast fitness was at most 0.5.

C5G G9A C61U: the yeast fitness was at most 0.5.

As for A15C A36G U47C C55A, the yeast fitness is at most 0.5.

On to U32C G58C, for which the yeast fitness is 0.884.

Turning to G18A U19C C27G C61A U64G, the yeast fitness was at most 0.5.

Regarding A14G C24A, the yeast fitness came out at 0.666.

Take A20U A70G: the yeast fitness turned out to be 0.918.

On to G23A A43C C66G, for which the yeast fitness is at most 0.5.

Turning to G41C U54A, the yeast fitness turned out to be 0.667.

On to G12A G41C A45C G68A, for which the yeast fitness is at most 0.5.

A15U A21C C29U C30A G38A: the yeast fitness was at most 0.5.

For the variant U16G U28G C34U C49U G63C, the yeast fitness is at most 0.5.

With G48A C49G, the yeast fitness was found to be 1.05.

On to G12A U19C A21U G58C, for which the yeast fitness amounted to 0.94.

As for A36G C49G A70G, the yeast fitness came to 0.53.

For the variant A40U A57U, the yeast fitness worked out at 0.837.

For the variant C49U U54G C61U, the yeast fitness was at most 0.5.

As for G9A G50C, the yeast fitness amounted to 0.947.

Turning to A15G C49U, the yeast fitness worked out at 1.07.

Turning to A15C C31A U59C G63A A69G, the yeast fitness is at most 0.5.

For G25C U59A, the yeast fitness stood at 0.804.

U26C A36U A45U G52C A57U: the yeast fitness was at most 0.5.

Consider C34A C49U U59C, for which the yeast fitness was at most 0.5.

Turning to A21G A43U C49U U53C C61G, the yeast fitness was at most 0.5.

G18A C27U C46A: the yeast fitness came out at 0.528.

On to C11G A14U C22A C29G C34A, for which the yeast fitness was at most 0.5.

Regarding A14C G50A C55G C62A, the yeast fitness stood at 0.692.

Take C22A C27U: the yeast fitness came out at 0.976.

As to A21C U32C C60G, the yeast fitness is at most 0.5.

As to C24G C49U C55G G58A, the yeast fitness worked out at 0.764.

Regarding C27U A65C, the yeast fitness came to 1.02.

For the variant U13C C24U C34G, the yeast fitness came out at 0.556.

For the variant A15G A20U C29G A43G G67A, the yeast fitness is at most 0.5.

C5G G9C C33A U35C C46U C49U G52C C61U C66U: the yeast fitness was at most 0.5.

For the variant U16G C27U U28A G52C U54A C66U, the yeast fitness was at most 0.5.

With C11U A36C G68C, the yeast fitness is at most 0.5.

With G23C C30G G39C, the yeast fitness stood at 0.501.

In the case of C24G U59A A70U, the yeast fitness was at most 0.5.

On to C4U G9A C22G A42U G56A, for which the yeast fitness is at most 0.5.

Regarding A15C C46U G51A C66A, the yeast fitness is at most 0.5.

For the variant C33U A69C, the yeast fitness is 0.726.

For the variant A15C C27U U28A A40U, the yeast fitness was at most 0.5.

With C27A A37U C49U C55U C60G A65C, the yeast fitness was at most 0.5.

As for C49U A57U G58C, the yeast fitness was at most 0.5.

In the case of G38A U47C, the yeast fitness turned out to be 0.837.

Take G18A C34G C46A C62U A69C: the yeast fitness is at most 0.5.

With A42C A45C G48A A65G, the yeast fitness is 0.671.

Consider U28G C60A, for which the yeast fitness came to 0.53.

With G18A A65C, the yeast fitness amounted to 0.759.

In the case of C30U A69U, the yeast fitness stood at 0.879.

Take G38C U64C: the yeast fitness was 0.803.

As to U8C C27G C29A, the yeast fitness was at most 0.5.

With A21G U35G A57C G67C, the yeast fitness was at most 0.5.

G17U G25A U28G G58A C66G: the yeast fitness was at most 0.5.

Regarding U7A A15G G23C C33G G63A, the yeast fitness was at most 0.5.

For C46G C55U, the yeast fitness worked out at 0.769.

As for U3A C11G C61A, the yeast fitness was at most 0.5.

Consider C5G G9C A43G A70U, for which the yeast fitness was at most 0.5.

Take C30U A45C A69U: the yeast fitness worked out at 0.704.

With A40C A42G U47C C55A, the yeast fitness is 0.587.

As to A15G G23C, the yeast fitness amounted to 0.712.

In the case of U35C G50A G67A, the yeast fitness was at most 0.5.

As for A21C C22G A69C, the yeast fitness is at most 0.5.

On to A20C G56A A65G C66U, for which the yeast fitness came out at 0.562.

Regarding A21U U28G G56A, the yeast fitness is at most 0.5.

On to U7A G9A U13A A43G G56A, for which the yeast fitness is at most 0.5.

Take G17A C22G C33U C62A: the yeast fitness is at most 0.5.

Take C11G C31U G67C: the yeast fitness stood at 0.632.

For G10C C33A, the yeast fitness was 0.506.

For the variant A14U G39A, the yeast fitness was 0.671.

Turning to A20C G68A, the yeast fitness was determined as 0.843.

Take A20U C29A: the yeast fitness is 0.797.

For the variant C11G G23C G39A, the yeast fitness worked out at 0.525.

Regarding C4U G10A U28A, the yeast fitness is at most 0.5.

G6A G12C U16C A21U G63C G67A: the yeast fitness is at most 0.5.

With G10C G58A C66G, the yeast fitness is at most 0.5.

With C4G C29G A37G, the yeast fitness came out at 0.598.

On to U28C U35G A69C, for which the yeast fitness is at most 0.5.

For A42U A43G G48C U53A A69C, the yeast fitness came to 0.589.

On to U16A C46G A70G, for which the yeast fitness was 0.604.

For A36C A43C C66A, the yeast fitness amounted to 0.731.

Regarding A21C A45U G48C C62U, the yeast fitness is at most 0.5.

For the variant G6C A36C U64A, the yeast fitness came to 0.539.

As to U2G A57U G67C, the yeast fitness was at most 0.5.

For the variant G6C G39C G51A, the yeast fitness is 0.741.

For the variant U26G A36G, the yeast fitness is 0.914.

For the variant G18C A57U, the yeast fitness was 0.555.

In the case of C5A U8A U16G A20U A36G C60G, the yeast fitness is at most 0.5.

Consider U2A G6A U7C A15C C29G C33U G68U, for which the yeast fitness was at most 0.5.

A15G G48A C62U: the yeast fitness is 1.03.

Consider C24U G48A G51A, for which the yeast fitness was 0.665.

Regarding G9A C30U C33A A36U A43U U54C G56A, the yeast fitness was 0.626.

Regarding C4G U19C C24U, the yeast fitness came out at 0.619.

As to U3A C5G U35A A40U C46G U53A, the yeast fitness stood at 0.583.

As to A20C C33U A37G A45U G48A G56C, the yeast fitness is at most 0.5.

Turning to C5G A37U C55G C61G C66G, the yeast fitness was 0.623.

With U26A U28A C31U G56A C66G, the yeast fitness is at most 0.5.

For A20C C34A A37G C46A, the yeast fitness was 0.541.

With U3A C4G A43G, the yeast fitness is at most 0.5.

With C4A G39C G41C G56C, the yeast fitness is at most 0.5.

Regarding G10A G12A U53A, the yeast fitness was at most 0.5.

In the case of C24A A40G C66U, the yeast fitness was at most 0.5.

Regarding C5U C27A C33G A45C G50C G58A, the yeast fitness stood at 0.514.

Turning to G9A C24U U32G, the yeast fitness was at most 0.5.

With C29U G50C A70G, the yeast fitness was at most 0.5.

In the case of C34A A42G, the yeast fitness is 0.676.

Turning to C4A C24G U32C C62U A69C, the yeast fitness was at most 0.5.

As to G25A U35C A43G, the yeast fitness is at most 0.5.

On to G6A G10A U26A C27U C29A A65G G68C, for which the yeast fitness was at most 0.5.

As to G51A C60A, the yeast fitness is 0.599.

With U28A A40U C61A G68A, the yeast fitness was at most 0.5.

With G17U C30A A43U C66U, the yeast fitness was at most 0.5.

For the variant G18A U32C A70G, the yeast fitness was found to be 0.599.

For G9A U13C U19C C34U, the yeast fitness was 0.549.

Regarding A57C C60A, the yeast fitness was at most 0.5.

U47A G68C: the yeast fitness worked out at 0.606.

C31A C34U U54C A69C: the yeast fitness is at most 0.5.

For C49U C60U A69C, the yeast fitness stood at 0.566.

With A20G C24G C66U, the yeast fitness amounted to 0.527.

Take U3C U26C A42U C60G G67A: the yeast fitness was at most 0.5.

On to C11U U13A C30U G38C C49A, for which the yeast fitness was at most 0.5.
